Compounds with a hit are over-represented: about 5.6% of the library has one in this group of screens.
CHOP inhibitor: inhibitors of CHOP induction in ER stress response | AID 2732 | CHO-K1 CHOP-promoter luciferase, tunicamycin-induced, 15-18 h | 3.8% of 220,000 active | inhibition, % at 10 µM;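 active = compounds that reduced the stress-induced luciferase reporter signal by more than about 70% of percent inhibition, limit read from the data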;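 also: 0% = tunicamycin plus vehicle and 100% = wells without tunicamycin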
aDG glyco act: alpha-DG glycosylation activation | Pro5-aDG cells, alpha-DG glycosylation AlphaScreen (IIH6); 0% Pro5, 100% B10-LARGE cell signal | activation, % at 10 µM | 0.22% of 360,000 active;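 active = activation of at least 8% versus controls, or a plate z-score of at least 8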;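 also: Pro5 are CHO cells carrying HIG-tagged alpha-DG that lacks glycosylation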
GRIN3A LBD mod: modulates the human NR3A ligand-binding domain; NR3A LBD differential scanning fluorimetry, Tm shift; 0% = protein alone, 100% = glycine-bound protein; 2.5% of 340,000 active; Tm shift relative to glycine control, % at 25 µM;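 active = melting temperature shift of at least 10% of the positive control shift, at one fixed dose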
XBP1 UPR activ: adaptive UPR (XBP1) activation. CHO-XBP1 luciferase reporter, IRE1-XBP1 UPR activation, luminescence; percent of tunicamycin response, DMSO as zero. activation, % at 20 µM. 0.33% of 330,000 active;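 active = versus positive control, 20 µM dose yields 30% or more activation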;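 also: 100% = tunicamycin at 10 µg/mL and 0% = DMSO only wells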
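Assay system: CHO-XBP1 luciferase reporter cells; Schedule: 6 h treatment, 37 °C; Detection: glow luminescence from Steady-Glo reagent; Benchmarks: high control tunicamycin 10 µg/mL final, low control DMSO vehicle only.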
UPR CHOP act: apoptotic UPR (CHOP) activation; CHO-CHOP luciferase reporter, luminescence; percent of tunicamycin response over DMSO baseline; activation, % at 10 µM; 0.34% of 330,000 active; AID 449763;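 active = at 10 µM dose, activation of 40% or more, normalized to positive control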;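 also: 100% = tunicamycin at 10 µg/mL and 0% = DMSO alone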
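assay system = CHO CHOP reporter cells | amount = 500 CHO-CHOP cells per well | buffer or medium = F12 with 10% FBS | incubation = 16-18 h cell attachment, then 6 h compound exposure, 37 °C | detection = luminescence read with Steady-Glo | read-out = percent activation relative to tunicamycin control | controls = tunicamycin high control, DMSO low control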
MPTP block: blocks calcium-induced mitochondrial swelling | inhibition, % at 10 µM | AID 602449 | 1.4% of 360,000 active | isolated mouse mitochondria, Ca2+ swelling absorbance, 30 min;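 active = inhibition of 50% or more, scaled per plate between neutral and stimulator controls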;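 also: 0% = DMSO wells given calcium and 100% = 1 mM EGTA wells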
Rh123 counter: Rhodamine 123 counter-screen of mitochondrial pore hits | shares compounds with MPTP block | isolated mitochondria, membrane potential, Rhodamine 123 fluorescence | inhibition, % at 10 µM | 78% of 5,000 active; in the data active = inhibition above about 22%;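 also: 0% = DMSO vehicle and 100% = positive control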
MPTP abs DR: MPTP inhibition, dose response swelling confirmation; shares compounds with MPTP block; isolated mitochondria swelling, absorbance; IC50, µM; 58% of 780 active; in the data active = IC50 below about 20 µM
MPTP cs DR: counter-screen for mitochondrial permeability transition pore inhibitors, dose response | 49% of 780 active | isolated mitochondria counterscreen, fluorescence read-out | shares compounds with MPTP block | IC50, µM | AID 651564; in the data active = IC50 below about 80 µM
An asterisk follows results filed as active; i = inactive; x = no result shown.

SMILES	CHOP inhibitor	aDG glyco act	GRIN3A LBD mod	XBP1 UPR activ	UPR CHOP act	MPTP block	Rh123 counter	others
CCOc1ccc(C(=O)Nc2ccc(S(=O)(=O)N3C[C@@H]4C[C@@H](C3)c3cccc(=O)n3C4)cc2)cc1	x	0	0	-3	2	-3	x
COc1cccc(COc2cc3ccccc3nc2C)c1	61	6	2	10	5	97*	94*
CCCCCCc1cc2cc(S(=O)(=O)c3ccc(C)cc3)c(=O)oc2cc1O	86*	0	27*	-4	3	99*	78*
CCN(C[C@H]1N[C@@](Cc2ccccc2)(C(=O)OC)[C@H]2C(=O)N(Cc3ccccc3)C(=O)[C@@H]12)C(=O)Nc1ccc(C(F)(F)F)cc1	x	0	8	4	7	80*	105*
NS(=O)(=O)c1ccc(NC(=S)Nc2ccn(Cc3cccc4ccccc34)n2)cc1	44	0	-6	-3	1	-4	x
COc1cccc(NC(=O)c2sc(NC(=O)c3ccncc3)nc2C)c1	-23	0	2	-2	-3	0	x
Cc1ccc(-c2csc(N3CCC(NS(=O)(=O)c4ccc5c(c4)OCCO5)CC3)n2)cc1	67	6	-2	1	6	95*	95*
CN(/N=C/c1cc([N+](=O)[O-])ccc1O)c1ccccc1	-2	0	-6	1	4	57*	66*
CC[C@@H](C(=O)[C@@H](C)[C@@H](O)[C@H](C)CCc1ccc(C)c(O)c1C(=O)O)[C@H]1O[C@](CC)([C@H]2CC[C@](O)(CC)[C@H](C)O2)C[C@@H]1C	x	0	-13	-3	12	104*	84*
O=C(NCCN1CCc2ccccc2C1)Nc1ccc([N+](=O)[O-])cc1	9	0	-1	-2	-2	94*	84*
Cc1ccc(N/N=C(\C#N)C(=O)c2ccsc2)cc1	-20	0	3	2	4	52*	72*
Cc1c(C(=O)N/N=C/c2ccccc2)[nH]c2ccc(Cl)cc12	-42	0	30*	6	4	87*	89*
COc1ccc(C)cc1Nc1n[n+](-c2ccccc2)c(-c2ccc(N(C)C)cc2)s1	x	0	-7	5	26	89*	100*
COc1cccc(-c2cnc3c(NC(C)=O)cc(-c4ccc(S(C)(=O)=O)cc4)cn23)c1	x	0	x	x	x	0	x
S=C(Nc1ccc(Oc2ccccc2)cc1)NC1CCCC1	3	0	0	-1	1	87*	84*
CCc1ccc(Nc2n[n+](-c3ccccc3)c(-c3ccc(N(CC)CC)cc3)s2)cc1	x	0	-4	13	30	96*	114*
NC(=O)c1cccc(-c2coc3c(C(=O)NCCc4ccccc4)cccc23)c1	x	0	x	x	x	0	x
Cc1nc2ccccc2cc1OCc1ccccc1	55	3	1	7	6	92*	100*
O=c1c(Cc2ccc(Cl)cc2Cl)c(O)ccn1CC(F)(F)F	x	0	-1	-3	-2	0	x
COc1ccc(NC(=O)Nc2cccc3c2O[C@H](CN(C)S(=O)(=O)c2ccc(F)cc2)[C@@H](C)CN([C@H](C)CO)C3=O)cc1	x	0	-1	-2	1	0	x

High-throughput results as filed in PubChem BioAssay.
